Values after ≈ are worked out from the molar mass of the structure shown.
Tests used:
Format in all cases: functional
Pseudomonas aeruginosa [1] = test: Antimicrobial activity against Pseudomonas aeruginosa PAO1 after 16 to 20 hrs by broth microdilution method
How it was run: (§1)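 CLSI broth microdilution: 2-fold serial antibiotic dilutions in Mueller-Hinton broth, inoculated with about 10^4 cells per 100 μl from starter cultures grown to OD600 0.5. MIC is the lowest concentration preventing growth after 16-20 h at 37°C. Triplicate.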

Pseudomonas aeruginosa [2] = test: Antimicrobial activity against ampG, ampGh1 deficient Pseudomonas aeruginosa PAO1 after 16 to 20 hrs by broth microdilution method
How it was run: (§2)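 CLSI broth microdilution in Mueller-Hinton broth, serial 2-fold antibiotic dilutions. Inoculum about 10^4 cells per well, taken from starter cultures grown to OD600 0.5. MIC was the lowest antibiotic concentration preventing growth after 16 to 20 h at 37°C. Each MIC was determined in triplicate.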

Pseudomonas aeruginosa [3] = test: Antimicrobial activity against ampG, ampGh1 deficient Pseudomonas aeruginosa PAK after 16 to 20 hrs by broth microdilution method; how it was run: as §2
Pseudomonas aeruginosa [4] = test: Antimicrobial activity against ampD, ampDh2, ampDh3 and ampG deficient Pseudomonas aeruginosa PAO1 harboring pUCP24 conferring resistance to gentamycin after 16 to 20 hrs by broth microdilution method in presence of 120 uM carbonyl cyanide m-chlorophenyl-hydrazone
How it was run: (§3)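 CLSI broth microdilution in Mueller-Hinton broth with serial antibiotic dilutions. CCCP was added from a 10 mM DMSO stock to 120 μM final, then the bacterial culture was added as inoculum (about 10^4 cells from OD600 0.5 starter cultures). MIC was the lowest concentration preventing growth after 16 to 20 h at 37°C, run in triplicate.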

Pseudomonas aeruginosa [5] = test: Antimicrobial activity against Pseudomonas aeruginosa isolate 2 obtained from cystic fibrosis patients after 16 to 20 hrs by broth microdilution method in presence of 120 uM carbonyl cyanide m-chlorophenyl-hydrazone; how it was run: as §3
Pseudomonas aeruginosa [6] = test: Antimicrobial activity against Pseudomonas aeruginosa isolate 9 obtained from cystic fibrosis patients after 16 to 20 hrs by broth microdilution method in presence of 120 uM carbonyl cyanide m-chlorophenyl-hydrazone; how it was run: as §3
Pseudomonas aeruginosa [7] = test: Antimicrobial activity against Pseudomonas aeruginosa isolate 13 obtained from cystic fibrosis patients after 16 to 20 hrs by broth microdilution method in presence of 120 uM carbonyl cyanide m-chlorophenyl-hydrazone
How it was run: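 CLSI broth microdilution in Mueller-Hinton broth with CCCP added from a 10 mM DMSO stock to 120 μM final, alongside 2-fold serial antibiotic dilutions. Inoculum from starter cultures grown to OD600 0.5. MIC is the lowest concentration preventing growth after 16-20 h at 37°C. Triplicate.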

Pseudomonas aeruginosa [8] = test: Antimicrobial activity against Pseudomonas aeruginosa isolate 14 obtained from cystic fibrosis patients after 16 to 20 hrs by broth microdilution method; how it was run: as §1
Pseudomonas aeruginosa [9] = test: Antimicrobial activity against Pseudomonas aeruginosa isolate 18 obtained from cystic fibrosis patients after 16 to 20 hrs by broth microdilution method in presence of 120 uM carbonyl cyanide m-chlorophenyl-hydrazone; how it was run: as §3

CC1(C)S[C@@H]2[C@H](NC(=O)[C@H](N)c3ccccc3)C(=O)N2[C@H]1C(=O)O [AMPICILLIN]
MIC (Pseudomonas aeruginosa [1]): 256 µg/mL (≈ 733 µM) | MIC (Pseudomonas aeruginosa [2]): 32 µg/mL (≈ 91.6 µM) | MIC (Pseudomonas aeruginosa [3]): 32 µg/mL (≈ 91.6 µM) | MIC (Pseudomonas aeruginosa [4]): 16 µg/mL | MIC (Pseudomonas aeruginosa [5]): 256 µg/mL | MIC (Pseudomonas aeruginosa [6]): 8 µg/mL | MIC (Pseudomonas aeruginosa [7]): 8 µg/mL | MIC (Pseudomonas aeruginosa [8]): 512 µg/mL (≈ 1470 µM) | MIC (Pseudomonas aeruginosa [9]): 256 µg/mL

Reference: ChEMBL document CHEMBL1687785, “ampG gene of Pseudomonas aeruginosa and its role in β-lactamase expression” (2010)
